From ChEMBL document CHEMBL1146368, “Development of selective inhibitors for anti-apoptotic Bcl-2 proteins from BHI-1” (Bioorg Med Chem, 2007)

What was measured:
Homo sapiens [1] = organism: Homo sapiens; test: Selectivity for recombinant Bcl-w protein over recombinant Bcl-XL protein
Bcl-2-like protein 2 = molecular target: T1, Bcl-2-like protein 2 (Homo sapiens, UniProt Q92843); test: Displacement of Flu-Bak peptide from recombinant antiapoptotic Bcl-w protein by fluorescence polarization assay
T1 sequence (Q92843 whole entry): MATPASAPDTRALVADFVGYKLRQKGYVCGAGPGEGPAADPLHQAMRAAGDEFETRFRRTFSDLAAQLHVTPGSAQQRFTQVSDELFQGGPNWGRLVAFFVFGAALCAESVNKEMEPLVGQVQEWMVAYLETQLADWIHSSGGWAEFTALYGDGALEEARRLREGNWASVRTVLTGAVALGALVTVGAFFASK
Procedure, shortened: (§1)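 Recombinant Ni-NTA-purified proteins from E. coli ER2566 (Bcl-2 lacking transmembrane domain). Oregon Green-labelled Bak BH3 peptide (50 nM in premix) is preincubated 1 h at 23 °C with protein for 60% complex (Bcl-2 1000 nM, Bcl-XL 880 nM, Bcl-w 1200 nM) in PBS pH 7.0 with 1 mM DTT. This is added to compound from 3-fold DMSO stocks (0.014–10 mM), incubated 1 h at 23 °C, and polarization read. Peptide-only background is subtracted. Ki is from the Wang equation; triplicates, run twice.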

[2] = molecular target: Apoptosis regulator Bcl-2 (Homo sapiens, UniProt P10415); test: Displacement of Flu-Bak peptide from recombinant antiapoptotic Bcl2 protein by fluorescence polarization assay
Procedure, shortened: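 Recombinant Ni-NTA-purified proteins from E. coli ER2566 (Bcl-2 lacking transmembrane domain). This is added to compound from 3-fold DMSO stocks (0.014–10 mM), incubated 1 h at 23 °C, and polarization read. Peptide-only background is subtracted. Ki is from the Wang equation; triplicates, run twice.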

[3] = Displacement of Flu-Bak peptide from recombinant antiapoptotic Bcl-XL protein by fluorescence polarization assay; set-up: species or system Homo sapiens; procedure, shortened: as §1
Homo sapiens [4] = organism: Homo sapiens; test: Selectivity for recombinant Bcl2 protein over recombinant Bcl-w protein
Homo sapiens [5] = organism: Homo sapiens; test: Selectivity for recombinant Bcl-XL protein over recombinant Bcl-2 protein
Homo sapiens [6] = organism: Homo sapiens; test: Selectivity for recombinant Bcl2 protein over recombinant Bcl-XL protein

Chain of Apoptosis regulator Bcl-2 (P10415 whole entry, the tested form may be a part): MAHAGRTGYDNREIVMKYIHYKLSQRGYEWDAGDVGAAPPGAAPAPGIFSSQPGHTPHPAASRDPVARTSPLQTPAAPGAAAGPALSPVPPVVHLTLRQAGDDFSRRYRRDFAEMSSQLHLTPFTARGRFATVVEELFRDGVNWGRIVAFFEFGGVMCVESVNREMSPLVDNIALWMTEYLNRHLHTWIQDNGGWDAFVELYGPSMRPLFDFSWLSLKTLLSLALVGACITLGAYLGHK

Row | SMILES | Ratio Ki (Homo sapiens [1]) | Ki (Bcl-2-like protein 2) [µM] | Ki [2] [µM] | Ki [3] [µM] | Ratio Ki (Homo sapiens [4]) | Ratio Ki (Homo sapiens [5]) | Ratio Ki (Homo sapiens [6])
1 | C=CCOC(=O)[C@H](Cc1ccccc1)N1C(=O)/C(=C/c2ccc(Br)cc2)SC1=S | 4.29 | 56.8 | > 1000 | 244 | – | – | –
2 | CC(C)C[C@@H](C(=O)O)N1C(=O)/C(=C(\c2ccccc2)c2ccc(-c3ccccc3)cc2)SC1=S | – | 6.98 | 1.95 | 8.7 | 3.58 | – | –
3 | C=CCOC(=O)[C@H](Cc1ccccc1)N1C(=O)C(=C(c2ccccc2)c2ccccc2)SC1=S | 1.52 | 116 | 260 | 176 | – | – | –
4 | O=C(O)[C@H](Cc1ccccc1)N1C(=O)/C(=C/c2ccc(Br)cc2)SC1=S | – | 21.5 | 14.2 | 5.35 | – | 2.65 | –
5 | CCCC[C@H]1C(=O)O[C@H](C)[C@H](NC(=O)c2cccc(NC=O)c2O)C(=O)O[C@@H](C)[C@@H]1OC(=O)CC(C)C [ANTIMYCIN A3] | – | 127 | 124 | – | – | – | –
6 | Cc1cc2c(C(C)C)c(O)c(O)c(C=O)c2c(O)c1-c1c(C)cc2c(C(C)C)c(O)c(O)c(C=O)c2c1O [GOSSYPOL] | – | 17.7 | – | 24.7 | – | – | –
7 | CSCC[C@@H](C(=O)O)N1C(=O)/C(=C/c2ccc(Br)cc2)SC1=S | – | 88 | 69.6 | 134 | 1.26 | – | –
8 | CC(C)C[C@@H](C(=O)O)N1C(=O)/C(=C/c2ccc(Br)cc2)SC1=S | – | 31.2 | 7.43 | 2.99 | – | 2.48 | –
9 | CCC/C(=C1/SC(=S)N([C@@H](CC(C)C)C(=O)O)C1=O)c1ccccc1 | – | 24.1 | 13.5 | 41.3 | 1.79 | – | –
10 | O=C(O)CC[C@@H](C(=O)O)N1C(=O)/C(=C/c2ccc(Br)cc2)SC1=S | – | 610 | 320 | 848 | 1.91 | – | –
11 | CC(C)C(C(=O)O)N1C(=O)/C(=C\c2ccc(Br)cc2)SC1=S (stereo unspecified) | – | 124 | 43.4 | 133 | 2.85 | – | –
12 | CC(C)C[C@@H](C(=O)O)N1C(=O)C(=C(c2ccccc2)c2ccccc2)SC1=S | – | 61.9 | 57.8 | 68.8 | 1.07 | – | –
13 | C[C@@H](C(=O)N1CCOCC1)N1C(=O)/C(=C/c2ccc(Br)cc2)SC1=S | – | 146 | 70 | 228 | 2.01 | – | –
14 | COc1ccc2c(c[n+](C)c3c4cc5c(cc4ccc23)OCO5)c1OC [CHELERYTHRINE CHLORIDE] | – | 106 | 171 | 96 | – | – | –
15 | C[C@@H](C(=O)O)N1C(=O)/C(=C/c2ccc(Br)cc2)SC1=S | – | 243 | 115 | 374 | 2.11 | – | –
16 | C/C(=C1/SC(=S)N([C@@H](CC(C)C)C(=O)O)C1=O)c1ccccc1 | – | 58.3 | 21.2 | 128 | 2.74 | – | –
17 | O=C(O)[C@H](Cc1c[nH]c2ccccc12)N1C(=O)/C(=C/c2ccc(Br)cc2)SC1=S | – | 54.2 | 2.85 | 32.8 | – | – | 11.5
18 | CCC/C(=C1/SC(=S)N([C@@H](Cc2ccccc2)C(=O)O)C1=O)c1ccccc1 | – | 41.1 | 12 | 27.9 | – | – | 2.33
19 | C=CCOC(=O)[C@H](C)N1C(=O)/C(=C/c2ccc(Br)cc2)SC1=S | – | > 1000 | 192 | 268 | – | – | 1.4
